The source made the active and inactive calls.
Legend:
[1] = system: Rattus norvegicus; assay: Antiarthritic activity in Lewis rat Freund's adjuvant-induced arthritis model assessed as reduction in hind paw volume at 2.5 mg/kg, ig administered through gavage pretreated for 1 hr followed by adjuvant challenge subsequent treatment for 9 days measured alternate days up to 24 days post dose by plethysmometer; format: functional, organism-based
In short: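 Lewis rat AIA (female, 8 weeks; 0.1 mL CFA intradermally into right hind paw), dosed by gavage 1 h pre-induction then daily for 9 d. Plethysmometer volumes of injected (ipsilateral) and uninjected (contralateral) hind paws recorded separately. Two-way ANOVA with Dunnett's T3 test; n = 10/group.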

[2] = system: Rattus norvegicus; assay: (§1) Antiarthritic activity in Lewis rat Freund's adjuvant-induced arthritis model assessed as reduction in arthritis index score at 2.5 mg/kg, ig administered through gavage pretreated for 1 hr followed by adjuvant challenge subsequent treatment for 9 days measured alternate days up to 24 days post dose; format: functional, organism-based
In short: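 AIA induced in female 8-week-old Lewis rats by one intradermal 0.1 mL CFA injection (10 mg heat-killed M. tuberculosis per mL paraffin oil) into right hind paw; controls received paraffin oil–water emulsion. Daily intragastric dosing from 1 h before induction through 9 d. Arthritis index scored; Kruskal–Wallis with Dunn's test; n = 10/group.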

[3] = system: Rattus norvegicus; assay: as §1, with “mechanical withdrawal threshold” for “arthritis index score”; format: functional, organism-based
In short: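 Mechanical withdrawal threshold in Lewis AIA rats (right-paw CFA, gavage dosing 1 h pre-induction and daily 9 d), tested 1 h after dosing: 30 min habituation in individual cubicles, von Frey filament applied upward to mid-paw until withdrawal, 55 g cut-off, repeated twice at 10 min intervals; ipsilateral and contralateral paws recorded separately; n = 10.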

[4] = system: Rattus norvegicus; assay: (§2) Antiarthritic activity in Wistar rat type-2 collagen-induced arthritis model assessed as reduction in serum TNF-alpha level at 15 mg/kg, ig via gavage administered 10 consecutive days starting from day 20 post type-2 collagen injection by ELISA method; format: functional, organism-based
In short: (§3)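 CIA Wistar rats dosed by gavage daily for 10 d from day 20 post first CII injection. Trunk blood serum stored at −70 °C. Right hind paw joint tissue homogenized at 200 mg/mL in PBS with 50 U/mL aprotinin, then centrifuged at 3000 rpm for 20 min at 4 °C. IL-1β and TNF-α quantified by ELISA kits in serum and supernatant. n = 10; one-way ANOVA with SNK.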

[5] = system: Rattus norvegicus; assay: Antiarthritic activity in Wistar rat type-2 collagen-induced arthritis model assessed as reduction in joint tissue TNF-alpha level at 15 mg/kg, ig via gavage administered 10 consecutive days starting from day 20 post type-2 collagen injection by ELISA method; format: functional, organism-based; in short: as §3
[6] = system: Rattus norvegicus; assay: Antiarthritic activity in Wistar rat type-2 collagen-induced arthritis model assessed as reduction in joint tissue IL-1beta level at 15 mg/kg, ig via gavage administered 10 consecutive days starting from day 20 post type-2 collagen injection by ELISA method; format: functional, organism-based; in short: as §3
[7] = system: Rattus norvegicus; assay: Antiarthritic activity in Lewis rat Freund's adjuvant-induced arthritis model assessed as reduction in mechanical allodynia in contralateral hind paw at 0.6 to 15 mg/kg, ig administered through gavage pretreated for 1 hr followed by adjuvant challenge and subsequent treatment for 9 days measured alternate days up to 24 days post dose; format: functional, organism-based
In short: (§4)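 Lewis rats with CFA-induced arthritis (0.1 mL intradermal, right hind paw), gavaged 1 h before induction and daily for 9 d. Mechanical withdrawal threshold measured 1 h after dosing. Rats habituated 30 min in individual cubicles; von Frey filament applied upward to the centre of each hind paw until withdrawal, maximum 55 g. Repeated twice at 10 min intervals; ipsilateral and contralateral paws recorded separately. n = 10; two-way ANOVA.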

[8] = system: Rattus norvegicus; assay: as §1, with “0.6” for “2.5”, “challenge and” for “challenge”; format: functional, organism-based
In short: (§5)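 Female Lewis rats (8 weeks old) given a single intradermal injection of 0.1 mL CFA (heat-killed M. tuberculosis in paraffin oil) into the right hind paw. Gavage dosing in sterile saline 1 h before induction and daily for 9 d. Arthritis index scored (the paper reports the 18 d reading). n = 10 per group; Kruskal−Wallis with Dunn's test.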

[9] = system: Rattus norvegicus; assay: Antiarthritic activity in Wistar rat type-2 collagen-induced arthritis model assessed as reduction in TNF-alpha mRNA expression at 15 mg/kg, ig via gavage administered 10 consecutive days starting from day 20 post type-2 collagen injection by qPCR analysis; format: functional, organism-based
In short: (§6)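 Male Wistar rats (7 weeks old) given chicken CII (2 mg/mL in 0.1 M acetic acid) emulsified 1:1 in BCG/IFA adjuvant, two intradermal 0.3 mL injections 7 d apart. Gavage in saline daily for 10 d from day 20. Total RNA from ankle synovial tissue homogenate, reverse transcribed, qPCR in triplicate. Fold change vs blank control by 2−ΔΔCt.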

[10] = system: Rattus norvegicus; assay: Antiarthritic activity in Wistar rat type-2 collagen-induced arthritis model assessed as reduction in arthritis index score administered as ig via gavage for 10 consecutive days starting from day 20 post type-2 collagen injection; format: functional
In short: (§7)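 Male Wistar rats (7 weeks old) immunized with chicken CII in CFA/IFA, two intradermal 0.3 mL injections 7 d apart. Oral gavage in saline for 10 consecutive days starting day 20. Evaluation at baseline, predosing, and on alternate days thereafter: arthritis score; plethysmometer volume averaged over both hind paws; von Frey threshold 1 h post-dose (max 55 g, two repeats 10 min apart). n = 10.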

[11] = system: Rattus norvegicus; assay: Antiarthritic activity in Lewis rat Freund's adjuvant-induced arthritis model assessed as reduction in arthritis index score at 3 mg/kg, ig administered through gavage pretreated for 1 hr followed by adjuvant challenge subsequent treatment for 9 days measured alternate days up to 24 days post dose; format: functional, organism-based; in short: as §5
[12] = system: Rattus norvegicus; assay: Antiarthritic activity in Lewis rat Freund's adjuvant-induced arthritis model assessed as change in thymus weight at 0.6 to 15 mg/kg, ig administered through gavage pretreated for 1 hr followed by adjuvant challenge subsequent treatment for 9 days measured alternate days up to 24 days post dose; format: functional, organism-based
In short: (§8)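 Female Lewis rats (8 weeks old, 120−140 g) given a single intradermal injection of 0.1 mL CFA (10 mg heat-killed M. tuberculosis per 1 mL paraffin oil) into the right hind paw. Oral gavage in sterile saline 1 h before induction, then daily for the next 9 d. Sacrifice by exsanguination under deep anesthesia 24 d after adjuvant. Spleen, liver and thymus weighed and corrected for body weight (g/100 g). n = 10; one-way ANOVA with Student−Newman−Keuls.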

[13] = system: Rattus norvegicus; assay: Antiarthritic activity in Wistar rat type-2 collagen-induced arthritis model assessed as reduction in bone degradation at 0.6 to 15 mg/kg, ig via gavage administered 10 consecutive days starting from day 20 post type-2 collagen injection by X-ray method; format: functional, organism-based
In short: (§9)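 CIA in male Wistar rats (chicken CII emulsion, two intradermal injections 7 d apart); daily gavage for 10 d from day 20. After treatment, hind limbs X-rayed. Left hind paw joints fixed in 10% formalin, decalcified in 10% EDTA for 28 d at 4 °C, paraffin-embedded, sectioned at 5 μm, H&E-stained and examined by light microscopy at 100×.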

[14] = system: Rattus norvegicus; assay: Antiarthritic activity in Wistar rat type-2 collagen-induced arthritis model assessed as reduction in mechanical allodynia administered as ig via gavage for 10 consecutive days starting from day 20 post type-2 collagen injection; format: functional; in short: as §7
[15] = system: Rattus norvegicus; assay: Antiarthritic activity in Lewis rat Freund's adjuvant-induced arthritis model assessed as reduction in arthritis index score at 15 mg/kg, ig administered through gavage pretreated for 1 hr followed by adjuvant challenge subsequent treatment for 9 days measured alternate days up to 24 days post dose; format: functional, organism-based; in short: as §5
[16] = system: Rattus norvegicus; assay: Antiarthritic activity in Wistar rat type-2 collagen-induced arthritis model assessed as reduction in serum IL-1beta level at 3 to 15 mg/kg, ig via gavage administered 10 consecutive days starting from day 20 post type-2 collagen injection by ELISA method; format: functional, organism-based; in short: as §3
[17] = system: Rattus norvegicus; assay: Antiarthritic activity in Wistar rat type-2 collagen-induced arthritis model assessed as reduction in serum anti-type-2 collagen IgG level at 0.6 mg/kg, ig via gavage administered 10 consecutive days starting from day 20 post type-2 collagen injection by ELISA method; format: functional, organism-based
In short: (§10)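 CIA Wistar rats (chicken CII in BCG/IFA emulsion, intradermal twice 7 d apart) gavaged daily for 10 d from day 20. Serum collected after treatment; anti-CII IgG quantified with a rat anti-CII antibody ELISA kit. n = 10 per group; one-way ANOVA with Student−Newman−Keuls.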

[18] = system: Rattus norvegicus; assay: Antiarthritic activity in Lewis rat Freund's adjuvant-induced arthritis model assessed as change in liver weight at 0.6 to 15 mg/kg, ig administered through gavage pretreated for 1 hr followed by adjuvant challenge subsequent treatment for 9 days measured alternate days up to 24 days post dose; format: functional, organism-based; in short: as §8
[19] = system: Rattus norvegicus; assay: as §2, with “cartilage degeneration in joints” for “serum TNF-alpha level”, “hematoxylin and eosin staining based light microscopy” for “ELISA method”; format: functional, organism-based; in short: as §9
[20] = system: Rattus norvegicus; assay: Antiarthritic activity in Wistar rat type-2 collagen-induced arthritis model assessed as reduction in serum anti-type-2 collagen IgG level at 3 mg/kg, ig via gavage administered 10 consecutive days starting from day 20 post type-2 collagen injection by ELISA method; format: functional, organism-based; in short: as §10
[21] = Toxicity in ig dosed Wistar rat measured 30 mins after administration via gavage at 4 h intervals during first 24 hrs and twice a day thereafter over the next 13 days; format: organism-based; settings: in vivo, po
In short: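 OECD 425 up-and-down procedure in ten 7-week-old male Wistar rats, fasted overnight. Single gavage dose at 10 mL/kg, starting at 300 mg/kg with a progression factor of 1/0.75. Survival checked at 30 min, every 4 h for 24 h, then twice daily for 13 d. LD50 reported with a 95% confidence interval.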

[22] = system: Rattus norvegicus; assay: Antiarthritic activity in Wistar rat type-2 collagen-induced arthritis model assessed as reduction in serum anti-type-2 collagen IgG level at 15 mg/kg, ig via gavage administered 10 consecutive days starting from day 20 post type-2 collagen injection by ELISA method; format: functional, organism-based; in short: as §10
[23] = system: Rattus norvegicus; assay: Antiarthritic activity in Lewis rat Freund's adjuvant-induced arthritis model assessed as change in spleen weight at 0.6 to 15 mg/kg, ig administered through gavage pretreated for 1 hr followed by adjuvant challenge subsequent treatment for 9 days measured alternate days up to 24 days post dose; format: functional, organism-based; in short: as §8
[24] = system: Rattus norvegicus; assay: Antiarthritic activity in Wistar rat type-2 collagen-induced arthritis model assessed as reduction in cartilage space narrowing at 0.6 to 15 mg/kg, ig via gavage administered 10 consecutive days starting from day 20 post type-2 collagen injection by X-ray method; format: functional, organism-based; in short: as §9
[25] = system: Rattus norvegicus; assay: Antiarthritic activity in Wistar rat type-2 collagen-induced arthritis model assessed as reduction in IL-1beta mRNA expression at 15 mg/kg, ig via gavage administered 10 consecutive days starting from day 20 post type-2 collagen injection by qPCR analysis; format: functional, organism-based; in short: as §6
[26] = system: Rattus norvegicus; assay: Antiarthritic activity in Wistar rat type-2 collagen-induced arthritis model assessed as reduction in bone degeneration at 15 mg/kg, ig via gavage administered 10 consecutive days starting from day 20 post type-2 collagen injection by hematoxylin and eosin staining based light microscopy; format: functional, organism-based; in short: as §9
[27] = system: Rattus norvegicus; assay: Antiarthritic activity in Wistar rat type-2 collagen-induced arthritis model assessed as reduction in bone erosion at 0.6 to 15 mg/kg, ig via gavage administered 10 consecutive days starting from day 20 post type-2 collagen injection by X-ray method; format: functional, organism-based; in short: as §9
[28] = system: Rattus norvegicus; assay: Antiarthritic activity in ig dosed Lewis rat Freund's adjuvant-induced arthritis model assessed as reduction in mechanical allodynia in ipsilateral hind paw administered through gavage pretreated for 1 hr followed by adjuvant challenge and subsequent treatment for 9 days measured alternate days up to 24 days post dose; format: functional, organism-based; in short: as §4

In the case of `COc1ccc2c(c1)c(CC(=O)O)c(C)n2C(=O)c1ccc(Cl)cc1`, the Activity [1] is reported as “Active”, the Activity [2] is reported as “Active” and the Activity [3] is reported as “Active”.

With `C=C[C@@]12CN(C)[C@H]3C[C@]14C(=Nc1ccccc14)[C@H]1C[C@@H]2[C@@H]3CO1` the Activity [4] was “Active”, the Activity [5] was “Active” and the Activity [6] was “Active”. The Activity [7] was “inactive”, the Activity [8] was “Active” and the Activity [9] was “Active”. The Activity [10] was “Dose-dependent effect”, the Activity [11] was “Active” and the Activity [12] was “Active”. For the same molecule, the Activity [13] was “Active”, the Activity [14] was “Dose-dependent effect” and the Activity [15] was “Active”. For the same molecule, the Activity [16] was “Active”, the Activity [17] was “inactive” and the Activity [18] was “Active”. For the same molecule, the Activity [19] was “Active”, the Activity [20] was “Active” and the LD50 at 14 days [21] was 300 mg/kg. The Activity [22] was “Active”, the Activity [23] was “inactive” and the Activity [24] was “Active”. The Activity [25] was “Active”, the Activity [26] was “Active” and the Activity [27] was “Active”. For the same molecule, the Activity [28] was “Dose-dependent effect”.
